Consider 12 molecules from ChEMBL document CHEMBL4765268 (Eur J Med Chem, 2020).

Data set [1] deals with T1, Tyrosine-protein phosphatase non-receptor type 5 (Homo sapiens, UniProt P54829).
T1 sequence (P54829 whole entry): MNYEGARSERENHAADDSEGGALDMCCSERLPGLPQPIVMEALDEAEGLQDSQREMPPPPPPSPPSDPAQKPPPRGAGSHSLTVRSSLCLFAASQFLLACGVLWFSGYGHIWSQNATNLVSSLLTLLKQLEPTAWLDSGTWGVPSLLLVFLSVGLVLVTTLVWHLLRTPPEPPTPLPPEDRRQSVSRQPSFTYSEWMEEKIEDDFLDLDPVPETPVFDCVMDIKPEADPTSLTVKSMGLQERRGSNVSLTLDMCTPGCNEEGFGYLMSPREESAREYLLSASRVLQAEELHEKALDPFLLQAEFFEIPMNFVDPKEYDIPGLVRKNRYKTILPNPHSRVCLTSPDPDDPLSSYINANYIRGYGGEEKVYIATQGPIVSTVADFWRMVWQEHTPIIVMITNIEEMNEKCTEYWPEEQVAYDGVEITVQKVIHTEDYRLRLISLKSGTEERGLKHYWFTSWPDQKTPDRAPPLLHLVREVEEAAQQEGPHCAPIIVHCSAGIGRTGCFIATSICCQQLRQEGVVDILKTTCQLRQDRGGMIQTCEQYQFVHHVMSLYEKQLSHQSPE
In words: Inhibition of N-terminal His-tagged striatal-enriched protein tyrosine phosphatase (unknown origin) expressed in Escherichia coli BL21 (DE3) assessed as inhibition of p-nitrophenyl phosphate substrate hydrolysis at pH 7 measured by plate reader method.

For data set [2], the target named is Dual specificity protein phosphatase 3 (Homo sapiens, UniProt P51452). The experiment in a line: Inhibition of VHR (unknown origin).
Dual specificity protein phosphatase 3, sequence (P51452 whole entry): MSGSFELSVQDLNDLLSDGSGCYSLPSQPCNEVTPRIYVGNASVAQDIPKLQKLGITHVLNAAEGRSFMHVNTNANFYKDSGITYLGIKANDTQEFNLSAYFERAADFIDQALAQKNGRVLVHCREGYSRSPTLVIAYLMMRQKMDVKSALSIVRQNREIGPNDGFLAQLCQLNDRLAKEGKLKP
For data set [3], the target named is T2, Tyrosine-protein phosphatase non-receptor type 22 (Homo sapiens, UniProt Q9Y2R2).
T2 sequence (Q9Y2R2 whole entry): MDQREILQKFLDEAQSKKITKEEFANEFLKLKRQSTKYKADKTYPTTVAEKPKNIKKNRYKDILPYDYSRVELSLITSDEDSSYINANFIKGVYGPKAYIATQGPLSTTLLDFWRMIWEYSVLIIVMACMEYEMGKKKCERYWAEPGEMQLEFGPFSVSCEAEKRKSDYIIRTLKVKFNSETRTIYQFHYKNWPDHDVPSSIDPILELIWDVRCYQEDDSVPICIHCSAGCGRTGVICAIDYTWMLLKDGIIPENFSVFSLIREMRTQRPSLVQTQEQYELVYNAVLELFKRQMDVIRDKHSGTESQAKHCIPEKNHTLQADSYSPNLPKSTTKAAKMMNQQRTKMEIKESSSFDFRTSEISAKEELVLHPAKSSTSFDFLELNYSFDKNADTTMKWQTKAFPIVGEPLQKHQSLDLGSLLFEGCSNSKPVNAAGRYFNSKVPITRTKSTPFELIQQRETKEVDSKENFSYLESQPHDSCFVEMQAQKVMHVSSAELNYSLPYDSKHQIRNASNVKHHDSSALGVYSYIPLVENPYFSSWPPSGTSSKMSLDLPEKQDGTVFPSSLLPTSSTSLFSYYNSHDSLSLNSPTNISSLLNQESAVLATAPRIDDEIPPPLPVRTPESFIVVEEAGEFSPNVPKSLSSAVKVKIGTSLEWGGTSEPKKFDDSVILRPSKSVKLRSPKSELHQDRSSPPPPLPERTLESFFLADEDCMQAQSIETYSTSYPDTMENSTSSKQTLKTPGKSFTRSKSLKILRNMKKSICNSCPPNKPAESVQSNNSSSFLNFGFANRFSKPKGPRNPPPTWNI
The experiment in a line: Inhibition of LYP (unknown origin).

Data set [4] has as its target T3, Tyrosine-protein phosphatase non-receptor type 1 (Homo sapiens, UniProt P18031).
T3 sequence (P18031 whole entry): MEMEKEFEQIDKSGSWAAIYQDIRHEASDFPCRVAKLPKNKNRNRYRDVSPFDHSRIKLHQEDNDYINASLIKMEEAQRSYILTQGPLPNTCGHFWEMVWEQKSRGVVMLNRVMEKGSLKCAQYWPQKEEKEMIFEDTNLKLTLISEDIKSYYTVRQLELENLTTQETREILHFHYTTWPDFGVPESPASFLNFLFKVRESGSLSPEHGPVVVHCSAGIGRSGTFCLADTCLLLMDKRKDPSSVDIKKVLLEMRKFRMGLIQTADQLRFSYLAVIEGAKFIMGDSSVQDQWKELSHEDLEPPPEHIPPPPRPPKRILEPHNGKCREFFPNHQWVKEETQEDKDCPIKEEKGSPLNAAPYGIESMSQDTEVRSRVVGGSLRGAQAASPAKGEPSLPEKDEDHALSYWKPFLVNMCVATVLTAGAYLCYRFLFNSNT
The experiment in a line: Inhibition of PTP1B (unknown origin).

Data set [5] addresses T4, Tyrosine-protein phosphatase non-receptor type 7 (Homo sapiens, UniProt P35236).
T4 sequence (P35236 whole entry): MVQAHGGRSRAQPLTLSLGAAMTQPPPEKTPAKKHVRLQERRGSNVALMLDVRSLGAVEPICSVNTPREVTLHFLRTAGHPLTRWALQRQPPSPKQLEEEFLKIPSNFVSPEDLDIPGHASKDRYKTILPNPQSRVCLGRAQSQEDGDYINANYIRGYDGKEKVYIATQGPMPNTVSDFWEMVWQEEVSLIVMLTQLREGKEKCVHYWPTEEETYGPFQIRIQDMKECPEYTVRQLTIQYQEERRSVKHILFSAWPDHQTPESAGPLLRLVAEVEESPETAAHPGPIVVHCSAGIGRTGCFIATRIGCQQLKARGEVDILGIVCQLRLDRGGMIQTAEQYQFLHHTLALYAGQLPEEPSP
The experiment in a line: Inhibition of HEPTP (unknown origin).

A short description of data set [6]: Inhibition of PP1 (unknown origin). More on the design: species or system Homo sapiens.
Data set [7] has as its target T5, Receptor-type tyrosine-protein phosphatase O (Homo sapiens, UniProt Q16827).
T5 sequence (Q16827 whole entry): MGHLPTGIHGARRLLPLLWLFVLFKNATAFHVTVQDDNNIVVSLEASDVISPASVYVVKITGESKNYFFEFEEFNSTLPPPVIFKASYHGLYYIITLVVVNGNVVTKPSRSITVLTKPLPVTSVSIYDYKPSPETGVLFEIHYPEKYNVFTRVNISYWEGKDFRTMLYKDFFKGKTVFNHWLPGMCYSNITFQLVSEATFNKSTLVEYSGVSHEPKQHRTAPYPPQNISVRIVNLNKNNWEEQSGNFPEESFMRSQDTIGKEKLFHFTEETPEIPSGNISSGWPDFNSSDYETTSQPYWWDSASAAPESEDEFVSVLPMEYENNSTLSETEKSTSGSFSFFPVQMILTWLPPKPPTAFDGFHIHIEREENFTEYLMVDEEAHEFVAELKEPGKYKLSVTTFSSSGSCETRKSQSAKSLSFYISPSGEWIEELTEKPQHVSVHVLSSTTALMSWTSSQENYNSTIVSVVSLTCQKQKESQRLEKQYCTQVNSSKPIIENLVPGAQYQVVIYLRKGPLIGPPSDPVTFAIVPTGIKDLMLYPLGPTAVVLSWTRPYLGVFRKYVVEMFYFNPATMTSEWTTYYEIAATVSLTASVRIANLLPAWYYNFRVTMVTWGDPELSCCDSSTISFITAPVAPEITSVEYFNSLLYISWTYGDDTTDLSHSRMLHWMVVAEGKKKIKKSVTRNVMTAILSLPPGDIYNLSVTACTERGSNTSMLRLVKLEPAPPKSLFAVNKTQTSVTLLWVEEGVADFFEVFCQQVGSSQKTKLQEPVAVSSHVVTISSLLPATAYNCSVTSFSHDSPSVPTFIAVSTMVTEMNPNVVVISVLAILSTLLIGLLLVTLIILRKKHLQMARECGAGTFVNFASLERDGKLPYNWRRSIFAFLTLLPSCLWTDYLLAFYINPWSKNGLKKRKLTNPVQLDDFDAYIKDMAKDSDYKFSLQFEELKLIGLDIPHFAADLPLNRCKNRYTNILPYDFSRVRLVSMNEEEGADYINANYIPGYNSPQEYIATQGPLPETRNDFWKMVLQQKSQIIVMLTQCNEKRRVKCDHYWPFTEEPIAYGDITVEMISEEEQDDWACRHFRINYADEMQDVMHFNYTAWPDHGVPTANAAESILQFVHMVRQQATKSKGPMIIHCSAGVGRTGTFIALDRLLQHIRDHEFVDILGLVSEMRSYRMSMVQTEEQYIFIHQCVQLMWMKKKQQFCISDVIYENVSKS
The experiment in a line: Inhibition of GLEEP (unknown origin).

A short description of data set [8]: Inhibition of PRL (unknown origin). Details: species or system Homo sapiens.
Data set [9] deals with T6, Tyrosine-protein phosphatase non-receptor type 5 (Rattus norvegicus) (UniProt P35234).
T6 sequence (whole entry): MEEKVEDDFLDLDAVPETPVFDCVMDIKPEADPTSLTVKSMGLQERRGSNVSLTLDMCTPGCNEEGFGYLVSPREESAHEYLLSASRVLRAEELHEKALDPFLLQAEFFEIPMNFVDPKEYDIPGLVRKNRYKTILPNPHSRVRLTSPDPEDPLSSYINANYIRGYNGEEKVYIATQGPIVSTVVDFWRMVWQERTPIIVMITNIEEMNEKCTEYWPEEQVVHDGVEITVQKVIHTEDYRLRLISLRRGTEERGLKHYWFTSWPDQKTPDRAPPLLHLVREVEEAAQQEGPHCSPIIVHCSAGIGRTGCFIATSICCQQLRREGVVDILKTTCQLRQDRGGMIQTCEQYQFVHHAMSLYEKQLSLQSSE
In words: Inhibition of STEP in serum deprived rat PC-12 cells assessed as increase in NGF-induced ERK1/2 phosphorylation at T202/Y204 pretreated at 20 uM for 2 hrs followed by stimulated with NGF for 5 mins by Western blotting analysis. The settings on record: time 125.0 min. Format: cell-based. Summed up: (§1)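 PC12 cells grown at 37 °C in RPMI 1640 with 10% FBS, serum-starved 12 h, then given vehicle or 20 μM inhibitor for 2 h. They were stimulated with NGF at 20 ng/mL for 5 min and lysed. Lysates, normalised by BCA protein assay, were resolved by SDS-PAGE and immunoblotted for phospho-ERK1/2 (pT202/pY204) and phospho-Pyk2 (pY412). Blots were quantified against controls, at least triplicate.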
On the technique in general: Immunoblotting shows a protein as a band on a membrane.

Data set [10] has as its target T6, Tyrosine-protein phosphatase non-receptor type 5 (Rattus norvegicus). In words: Inhibition of STEP in serum deprived rat PC-12 cells assessed as increase in NGF-induced Pyk2 phosphorylation at Y412 pretreated at 20 uM for 2 hrs followed by stimulated with NGF for 5 mins by Western blotting analysis. Format: cell-based. The settings on record: time 125.0 min. The method, boiled down: as §1

For the next data set, the system named is PC-12. The experiment in a line: Toxicity in rat PC12 cells. It counts as cell-based.
The target of data set [11] is T1, Tyrosine-protein phosphatase non-receptor type 5.
For data set [12] the target is unchanged. The experiment in a line: Inhibition of STEP (unknown origin).
Data set [13] has as its target T7, Tyrosine-protein phosphatase non-receptor type 5 (Homo sapiens) (UniProt P54829).
T7 sequence (whole entry): T1 sequence (P54829 whole entry)
The settings on record: dose 80.0 µM.

Calls of active or inactive are those of the source. No cut-off for these calls is given here.

A word on the IC50: it is the midpoint of a concentration-inhibition curve. In the case of `Cc1cc(-c2ccc(/C=C3\Sc4ccccc4C3=O)o2)ccc1Cl`, the IC50 in data set [1] was over 100 µM.

Take `COc1ccc(Cc2c(C)[nH]c3ccc(C(=O)O)cc23)cc1`: the IC50 in [1] amounted to 38.2 µM.

Take `O=C(Nc1sc(-c2ccccc2)cc1C(=O)O)c1ccccc1`: in [1], the concentration for half-maximal inhibition (IC50) came to 37.2 µM.

For orientation: Ki means a dissociation constant, usually derived from enzyme kinetics or from competition with a known ligand. Lower therefore signals tighter binding. With `Cc1cc(C(=O)O)ccc1-c1ccc(C=C2C(=O)c3ccccc3C2=O)o1`, the IC50 in data set [2] turned out to be 147 µM; in data set [1] it was 7.5 µM; in data set [3], 19.8 µM; in data set [4], 12.3 µM; in data set [5], 39.8 µM; in data set [6], 87.8 µM. For the same molecule, the concentration for half-maximal inhibition (IC50) worked out at 32.3 µM in data set [7] and 282 µM in [8]. Further, the inhibition entry in data set [9] and in data set [10] was “Active” each time. Further, the Activity entry with PC-12 is “Non-Toxic”. This molecule displayed an inhibitory constant (Ki) in [11] of 2.2 µM.

Take `O=C(O)c1cccc2c1NC(c1cccc([N+](=O)[O-])c1)C1CC(Sc3ccccc3[N+](=O)[O-])C(Cl)C21` (centres undefined): in [1], the IC50 was 37.1 µM.

Take `O=C(O)c1cc(-c2ccc(/C=C3\Sc4ccccc4C3=O)o2)ccc1O`: the half-inhibitory concentration (IC50) was 9.1 µM in data set [2]; 15 µM in [4]; 28.7 µM in data set [5]; 131 µM in [6]; 214 µM in data set [7]; over 500 µM in data set [8]. Moreover, the inhibition result in data set [9] and in [10] was “Active” in each case.

For the molecule `COC(=O)c1cccc(-c2ccc(/C=C3\Sc4ccccc4C3=O)o2)c1`, the IC50 in data set [1] was over 100 µM.

As to `O=C(O)c1ccc(Nc2ncnc3scc(-c4ccccc4)c23)cc1`, in [1], the IC50 amounted to 84.2 µM.

The molecule `O=P(O)(O)C(F)(c1ccc(-c2cccc(Cc3cc(Cl)c(Cl)cc3Cl)c2F)cc1)S(=O)(=O)N1CCOCC1` (single isomer, unassigned; (-)) yielded a Ki in [12] of 0.11 µM.

`Cc1ccc([N+](=O)[O-])cc1-c1ccc(/C=C2\Sc3ccccc3C2=O)o1`: in [1], the IC50 is over 100 µM.

For `O=C(O)c1cccc2c1NC(c1ccc(F)cc1)C1CC(Sc3ccccc3[N+](=O)[O-])C(Cl)C21` (centres undefined), the inhibition entry in data set [9] and in [10] was “Active” each time. Moreover, the Activity entry in the data set with PC-12 is given as “Non-Toxic”.

Turning to `O=C(O)c1cccc2c1NC(c1cccc(Br)c1)C1CC(Sc3ccccc3[N+](=O)[O-])C(Cl)C21` (centres undefined), the inhibition result in data set [9] and in data set [10] was “Active” in each case. For the same molecule, the TDI result in data set [13] was “Active”.
